Measured values gathered from unrelated publications.
Cell line: HepG2
Observed: cell growth or viability

With `COc1cc2c(cc1OCc1ccccc1F)C1Cc3c(n(CO)c4ccccc34)CN1CC2` (stereo not shown) the viability was 119% (5 µM; 24 h).
For `CC(C)(C)CC(C)(C)Nc1c(-c2ccccc2)nc2ncccn12`, the viability was 67.4% (MTT; 25 µM; 48 h).
With `N=C(N)c1ccc(OCCCCCOc2ccc(C(=N)N)cc2)cc1` the CC50 was greater than 20 µM (MTS; 24 h).
With `CNc1cccc2cc(C(=O)Nc3ccc(C(=O)O)cc3)c(=O)[nH]c12` the cell death was 1.5% (CCK-8; 10 µM; 48 h).
For `COc1cc2[nH]c(C)c(-c3ccc(Oc4ccc(F)c(OC(F)(F)F)c4)cc3)c(=O)c2cc1Cl`, the IC50 was greater than 10 µM (resazurin).
`CCCCCCn1c(-c2cccc(Cl)c2)n[nH]c1=S` has a viability of 92% (resazurin; 50 µM; 24 h).
`COc1cc2[nH]c(C)c(-c3ccc(Oc4ccc(C(F)(F)F)cn4)cc3)c(=O)c2cc1Cl` has an IC50 of greater than 10 µM (resazurin).
`COC1=CC(c2cccn2C)=NC1=Cc1ccc(CCCCCCCCCC(C)O)[nH]1` (stereo not shown) has an IC50 of greater than 100 µM.
For `COc1ccc2c(c1)c1c(n2CO)CN2CCc3cc(OC)c(OCC(F)(F)F)cc3C2C1` (stereo not shown), the viability was 102% (5 µM; 24 h).
`CC1(C)CC[C@]2(C)CC[C@]3(C)[C@H]4CC=C5[C@@H](CC[C@H](O)C5(C)C)[C@]4(C)CC[C@@]3(C)[C@@H]2C1` has an IC50 of 50.9 µM (WST-1).
With `COc1ccc2c(c1)c1c(n2CO)CN2CCc3cc(OC)c(OCc4ccc(F)cc4)cc3C2C1` (stereo not shown) the viability was 104% (20 µM; 24 h).
`COc1cc2[nH]c(C)c(-c3ccc(Oc4cccc(OC(F)(F)F)c4)cc3)c(=O)c2cc1Cl` has an IC50 of greater than 10 µM (resazurin).
The viability of `COc1ccc2c(c1)c1c(n2CO)CN2CCc3cc(OCc4ccccc4)c(OC)cc3C2C1` (stereo not shown) is reported as 111% (10 µM; 24 h).
For `COC1=CC(c2ccc[nH]2)=NC1=Cc1ccc(CCCCCCCCCCCCO)[nH]1`, the IC50 was 6.18 µM.
`C/C=C(/C)C(=O)O[C@@H]1[C@H](OC(C)=O)c2c(ccc3ccc(=O)oc23)OC1(C)C` gave an IC50 of 50.9 µM (WST-1).
`COc1ccc(CCN2CCC(Nc3nc4ccccc4n3Cc3ccc(F)cc3)CC2)cc1` has a viability of 20% (resazurin; 50 µM; 24 h).
The IC50 of `CC1=C(C)C(c2ccc[nH]2)=NC1=Cc1ccc(CCCCCCCCCC(C)O)[nH]1` (stereo not shown) is reported as 9.38 µM.
For `N=C(N/N=C/c1ccccc1)N/N=C/c1ccccc1F`, the IC50 was 60 µM (resazurin; 24 h).
The viability of `COc1ccc(-c2nc3ncccn3c2NC(C)(C)CC(C)(C)C)cc1O` is reported as 77.7% (MTT; 25 µM; 48 h).
